The values below come from ChEMBL document CHEMBL1153447, “Synthesis, cytotoxic and combined cDDP activity of new stable curcumin derivatives” (Bioorg Med Chem, 2009).

Each structure is given as a SMILES string.

The nature of data set [1]: Cytotoxicity against african green monkey Vero cells assessed as inhibition of growth at 750 uM after 72 hrs by crystal violet dye assay. Particulars: chlorocebus sabaeus, read-out: Activity. It is filed as cell-based. In short, it runs like this:
(§1)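 Vero cells (African green monkey kidney) grown in MEM with 10% heat-inactivated fetal calf serum, penicillin G and streptomycin, 5% CO2, 37 °C. Seeded 4 × 10^4 cells/well, exposed 24 h later to compound for 3 days. Methanol-fixed, crystal violet-stained, dye solubilized in acidic isopropanol, absorbance read at 540 nm. Cytotoxicity is calculated against untreated controls. Mean of three experiments run in duplicate.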

Data set [2] has as its system 2008. Briefly: Cytotoxicity against cisplatin-sensitive human 2008 cells after 72 hrs by crystal violet dye assay. It is filed as functional, cell-based. The following applies: Homo sapiens, 2008, 72 h. In short, it runs like this:
(§2)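 2008 ovarian carcinoma cells or the cisplatin-resistant C13* subline, grown in RPMI 1640 with 10% heat-inactivated FBS and gentamycin, 5% CO2, 37 °C, mycoplasma-negative. Seeded 4 × 10^4 cells/well, exposed 24 h later to compound for 3 days. Crystal violet stain solubilized in acidic isopropanol, absorbance read at 540 nm versus untreated controls. IC50 taken from dose–response curves. Mean of three experiments run in duplicate.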

The nature of data set [3]: Cytotoxicity against cisplatin-resistant human C13 cells after 72 hrs by crystal violet dye assay. Particulars: C13, 72 h. It is filed as functional, cell-based. In short, it runs like this: as §2
In data set [4] the test system is 2008. Put plainly: Resistant factor, ratio of IC50 for cisplatin-resistant human C13 cells to IC50 for cisplatin-sensitive human 2008 cells. The class given is functional. Summed up: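 RF^I is the IC50 in C13* cells divided by the IC50 in parental 2008 cells. Both IC50s come from a 3-day crystal violet dose–response assay, read at 540 nm.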
Data set [5] can be described thus: Cytotoxicity against cisplatin-resistant human C13 cells at 750 uM after 72 hrs by crystal violet dye assay. The class given is functional. Summed up: as §2
The test system of data set [6] is 2008. Put plainly: Cytotoxicity against cisplatin-sensitive human 2008 cells at 750 uM after 72 hrs by crystal violet dye assay. The class given is functional. Summed up: as §2
Data set [7] is described as follows: Cytotoxicity against african green monkey Vero cells assessed as cell survival at 750 uM after 72 hrs by crystal violet dye assay. It is filed as cell-based. The following applies: chlorocebus sabaeus, read-out: Activity. Summed up: as §1
Data set [8] concerns Vero. Put plainly: Cytotoxicity against african green monkey Vero cells after 72 hrs by crystal violet dye assay. It is filed as cell-based. The following applies: Chlorocebus sabaeus. Summed up: as §1
Data set [9] deals with Vero. Put plainly: Resistance factor, ratio of IC50 for african green monkey Vero cells to IC50 for cisplatin-resistant human C13 cells. In short, it runs like this: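 RF^II is the IC50 in Vero cells divided by the IC50 in C13* cells. Each IC50 comes from a 3-day crystal violet dose–response assay, read at 540 nm.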
Data set [10] relates to Vero. Briefly: Cytotoxicity against african green monkey Vero cells at 5 uM after 72 hrs by crystal violet dye assay. The class given is cell-based. The following applies: chlorocebus sabaeus. In short, it runs like this: as §1
The subject of data set [11] is 2008. Put plainly: Cytotoxicity against cisplatin-sensitive human 2008 cells at 10 uM after 72 hrs by crystal violet dye assay. The class given is functional. In short, it runs like this:
as §2

The test system of data set [12] is Vero. Briefly: Cytotoxicity against african green monkey Vero cells at 10 uM after 72 hrs by crystal violet dye assay. Particulars: chlorocebus sabaeus. It is filed as cell-based. In short, it runs like this:
as §1

Data set [13] in a line: Cytotoxicity against cisplatin-resistant human C13 cells at 10 uM after 72 hrs by crystal violet dye assay. The class given is functional. Summed up:
as §2

By IC50 is commonly meant the point on the concentration scale where inhibition reaches its midpoint. For `COc1cc(/C=C/C(=O)CC(=O)/C=C/c2ccc(O[C@@H]3O[C@H](CO)[C@@H](O)[C@H](O)[C@H]3O)c(OC)c2)ccc1O[C@@H]1O[C@H](CO)[C@@H](O)[C@H](O)[C@H]1O`, in [1], the inhibition at 72 h, 750 µM was found to be 20%. The IC50 with 2008 [2] is 220 µM; in data set [3], 840 µM. Also, the “Ratio IC50” value in the data set with 2008 [4] was found to be 3.8.

With `O=C(/C=C/c1ccc(O[C@@H]2O[C@H](CO)[C@@H](O)[C@H](O)[C@H]2O)c(O)c1)CC(=O)/C=C/c1ccc(O[C@@H]2O[C@H](CO)[C@@H](O)[C@H](O)[C@H]2O)c(O)c1`, the Activity was found to be 15% in data set [5] and 70% in the data set on 2008 [6]. The compound further yielded a half-maximal inhibitory concentration (IC50) in the data set on 2008 [2] of 480 µM. Moreover, in [7], the viability at 72 h, 750 µM is 80%. Moreover, the “Ratio IC50” value with 2008 [4] is given as greater than 2.

In the case of `O=C(/C=C/c1ccc(O[C@@H]2O[C@H](CO)[C@@H](O)[C@H](O)[C@H]2O)cc1)CC(=O)/C=C/c1ccc(O[C@@H]2O[C@H](CO)[C@@H](O)[C@H](O)[C@H]2O)cc1`, the concentration for half-maximal inhibition (IC50) is 22 µM with 2008 [2], 83 µM in data set [3] and 330 µM in the data set on Vero [8]. Further, the “Ratio IC50” value with Vero [9] was 3.97; in the data set with 2008 [4] it was 3.8.

Regarding `COc1cc(/C=C/C(=O)CC(=O)/C=C/c2ccc(O)c(OC)c2)ccc1O` [CURCUMIN], the Activity worked out at 10% in the data set on Vero [10], 90% in the data set on 2008 [11], 25% in the data set with Vero [12] and 45% in data set [13]. The figures for the IC50 (with 2008 [2]; in [3]; with Vero [8]) were 5 µM, 17 µM and 22 µM, respectively. Also, the “Ratio IC50” value stood at 1.3 with Vero [9] and 3.4 in the data set with 2008 [4].
